Laboratory results from ChEMBL document CHEMBL1159036, “Design and synthesis of selective inhibitors of placental alkaline phosphatase” (Bioorg Med Chem, 2010).

Key:
[1] = target: Intestinal-type alkaline phosphatase (Homo sapiens, UniProt P09923); assay: Inhibition of IAP by analogous luminescence assay
[2] = target: T1, Alkaline phosphatase, tissue-nonspecific isozyme (Homo sapiens, UniProt P05186); assay: Inhibition of TNAP by analogous luminescence assay
T1 sequence (P05186 whole entry): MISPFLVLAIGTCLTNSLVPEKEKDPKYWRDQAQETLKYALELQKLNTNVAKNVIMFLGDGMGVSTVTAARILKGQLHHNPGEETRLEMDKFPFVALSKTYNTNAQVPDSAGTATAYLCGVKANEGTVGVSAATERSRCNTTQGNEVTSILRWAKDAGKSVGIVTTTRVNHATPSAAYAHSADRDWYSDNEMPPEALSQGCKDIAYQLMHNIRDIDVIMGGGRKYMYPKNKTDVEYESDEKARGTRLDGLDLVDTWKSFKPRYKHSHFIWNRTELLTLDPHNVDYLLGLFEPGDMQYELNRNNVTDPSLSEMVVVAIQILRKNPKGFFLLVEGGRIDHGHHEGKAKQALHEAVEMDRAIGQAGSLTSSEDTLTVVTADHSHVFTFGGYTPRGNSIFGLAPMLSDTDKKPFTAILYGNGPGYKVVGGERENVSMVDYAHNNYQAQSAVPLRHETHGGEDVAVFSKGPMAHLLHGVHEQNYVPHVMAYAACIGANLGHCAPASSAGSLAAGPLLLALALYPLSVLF

[3] = target: Alkaline phosphatase, germ cell type (Homo sapiens, UniProt P10696); assay: Inhibition of GCAP by analogous luminescence assay
Chain of Alkaline phosphatase, germ cell type (P10696 whole entry): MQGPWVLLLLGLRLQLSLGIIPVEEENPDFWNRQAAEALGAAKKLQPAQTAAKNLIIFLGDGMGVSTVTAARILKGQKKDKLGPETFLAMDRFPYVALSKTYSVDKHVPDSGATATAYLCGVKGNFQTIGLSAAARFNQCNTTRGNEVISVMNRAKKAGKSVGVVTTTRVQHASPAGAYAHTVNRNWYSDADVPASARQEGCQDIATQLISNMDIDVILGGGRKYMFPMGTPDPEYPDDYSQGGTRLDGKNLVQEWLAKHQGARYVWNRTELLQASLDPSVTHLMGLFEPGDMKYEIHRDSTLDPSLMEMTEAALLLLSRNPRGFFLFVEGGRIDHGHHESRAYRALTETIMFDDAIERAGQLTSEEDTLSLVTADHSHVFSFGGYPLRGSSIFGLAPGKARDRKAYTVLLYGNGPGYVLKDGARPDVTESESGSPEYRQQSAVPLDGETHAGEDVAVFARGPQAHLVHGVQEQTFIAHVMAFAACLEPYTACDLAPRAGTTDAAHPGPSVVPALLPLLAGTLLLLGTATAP
Summary of the method: (§1)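 GCAP and PLAP IC50s were measured together in dose-response runs on a separate occasion, using enzyme concentrations that differed from those of the main assays.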

[4] = Selectivity ratio of IC50 for GCAP to IC50 for PLAP; summary of the method: as §1
[5] = Selectivity ratio of IC50 for IAP to IC50 for PLAP
[6] = Selectivity ratio of IC50 for TNAP to IC50 for PLAP

Chain of Intestinal-type alkaline phosphatase (P09923 whole entry): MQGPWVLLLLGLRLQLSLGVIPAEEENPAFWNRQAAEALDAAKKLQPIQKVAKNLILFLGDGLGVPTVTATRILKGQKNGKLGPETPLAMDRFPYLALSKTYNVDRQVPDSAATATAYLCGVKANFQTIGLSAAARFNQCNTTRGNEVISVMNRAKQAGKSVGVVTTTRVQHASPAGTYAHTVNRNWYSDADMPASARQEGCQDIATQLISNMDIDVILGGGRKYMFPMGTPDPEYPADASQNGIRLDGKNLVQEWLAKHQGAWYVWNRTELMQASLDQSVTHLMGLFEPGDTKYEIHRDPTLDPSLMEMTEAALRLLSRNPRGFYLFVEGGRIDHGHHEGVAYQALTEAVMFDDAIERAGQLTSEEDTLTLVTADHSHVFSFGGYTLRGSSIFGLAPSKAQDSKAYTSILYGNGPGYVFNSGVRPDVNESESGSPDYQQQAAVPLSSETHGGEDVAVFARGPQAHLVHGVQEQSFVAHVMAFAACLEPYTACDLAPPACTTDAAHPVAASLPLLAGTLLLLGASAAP

SMILES | IC50 [1] [µM] | IC50 [2] [µM] | also measured
N[C@@H](Cc1ccccc1)C(=O)O [PHENYLALANINE] | > 5 |  | 
CC(C)C[C@H](N)C(N)=O [LEUCINE AMIDE] | > 5 |  | 
O=C(Cn1cnc(Br)c1)c1ccc(O)c(O)c1 |  | 47.5 | 
N=C(N)NCCCC[C@H](N)C(=O)O | > 5 |  | 
CC(C)NCC(=O)c1ccc(O)c(O)c1 |  | > 100 | 
CCc1nccn1CC(=O)c1ccc(O)c(O)c1 | > 100 | > 100 | IC50 [3]: 1.7 µM; Ratio IC50 [4]: 2.1; Ratio IC50 [5]: > 24; Ratio IC50 [6]: > 27
N[C@@H](Cc1c[nH]c2ccccc12)C(=O)O [TRYPTOPHAN] | > 5 |  | 
c1ccc([C@H]2CN3CCSC3=N2)cc1 [LEVAMISOLE] | > 5 |  | 
Cc1cnn(CC(=O)c2ccc(O)c(O)c2)c1 |  | > 100 | Ratio IC50 [5]: 25
CC(C)C[C@H](N)C(=O)O [LEUCINE] | > 5 |  | 
Cn1c(=O)c2[nH]cnc2n(C)c1=O [THEOPHYLLINE] | > 5 |  | 
COc1ccc(-n2nnnc2SCC(=O)c2ccc(O)c(O)c2)cc1 |  | 8 | 
O=C(Cn1ccnc1)c1ccc(O)c(O)c1 |  | > 100 | IC50 [3]: 1.2 µM; Ratio IC50 [4]: 0.6; Ratio IC50 [5]: 15; Ratio IC50 [6]: > 32
O=C(Cn1cnnc1)c1ccc(O)c(O)c1 |  | > 100 | 
Cc1cc(C)nc(SCC(=O)c2ccc(O)c(O)c2)n1 |  |  | IC50 [3]: 0.6 µM
COc1ccc2c(c1OC)C(=O)OC2CC(=O)c1ccc(O)c(O)c1 (configuration not stated) |  | 29.2 | 

More lines, main results first:

IC50 [1] [µM] | IC50 [2] [µM] | SMILES | also measured
 | 78.3 | Cc1nccn1CC(=O)c1ccc(O)c(O)c1 | IC50 [3]: 30.5 µM
 | > 100 | O=C(Cn1ccnc1-c1ccccc1)c1ccc(O)c(O)c1 | 
 | 8.7 | Cc1nc(Br)cn1CC(=O)c1ccc(O)c(O)c1 | Ratio IC50 [6]: 1.7
> 100 | 26.3 | Cc1nc2ccccc2n1CC(=O)c1ccc(O)c(O)c1 | IC50 [3]: 9.4 µM
 | 18 | O=C(Cn1cnc2ccccc21)c1ccc(O)c(O)c1 | IC50 [3]: 2.7 µM
 | 41.1 | Cc1cn(CC(=O)c2ccc(O)c(O)c2)cn1 | Ratio IC50 [6]: 7
 | 93.8 | O=C(CNc1nc2ccccc2[nH]1)c1ccc(O)c(O)c1 | IC50 [3]: 6.2 µM; Ratio IC50 [4]: 0.7
 | > 100 | Cc1cc2ncn(CC(=O)c3ccc(O)c(O)c3)c2cc1C | 
